Assay results reported in publication PMC4618315 (Nature, 2015).
Residue numbers refer to the chain shown, from its start.

Key:
Format in all cases: binding
rGLUT5 Q166E = target: T1, rGLUT5 Q166E (Rattus norvegicus, UniProt P43427, A285T/N50Y/Q166E/T452S); test: Tryptophan fluorescence quenching of purified rat GLUT5 Q166E mutant; conditions: rGLUT5 Q166E relative to WT; 40 mM sugar
T1 sequence (P43427 with tags, fused parts or gaps N50Y/Q166E/A285T/T452S): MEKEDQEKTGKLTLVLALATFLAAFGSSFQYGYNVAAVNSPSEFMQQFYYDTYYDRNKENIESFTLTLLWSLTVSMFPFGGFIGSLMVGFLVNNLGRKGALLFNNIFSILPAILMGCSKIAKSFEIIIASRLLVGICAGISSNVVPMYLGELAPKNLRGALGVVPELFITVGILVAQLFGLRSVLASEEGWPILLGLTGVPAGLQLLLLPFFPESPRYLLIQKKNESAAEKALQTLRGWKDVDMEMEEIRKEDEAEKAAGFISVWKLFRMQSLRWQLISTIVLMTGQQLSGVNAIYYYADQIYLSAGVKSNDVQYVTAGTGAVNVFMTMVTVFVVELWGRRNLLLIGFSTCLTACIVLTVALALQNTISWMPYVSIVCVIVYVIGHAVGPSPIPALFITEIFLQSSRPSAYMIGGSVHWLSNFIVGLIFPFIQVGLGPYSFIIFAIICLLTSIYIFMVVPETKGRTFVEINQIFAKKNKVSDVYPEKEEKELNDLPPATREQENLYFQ
Outline: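 Deglycosylated N50Y rat background carried the Q166E mutation, made by PCR mutagenesis and purified as WT (Ni-NTA, SEC in DDM). Protein was used at 0.06 mg/ml in 20 mM Tris pH 7.5, 150 mM NaCl, 0.03% DDM, with or without 5 mM HgCl2 pre-incubation. Single 40 mM D-fructose or D-glucose additions, or increasing D-glucose, were incubated 2 min at room temperature. Readout: excitation 295 nm, 338 nm emission peak; triplicate.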

bovine GLUT5 = target: T2, bovine GLUT5 (Bos taurus, UniProt P58353, N51A)
T2 sequence (P58353 with tags, fused parts or gaps N51A): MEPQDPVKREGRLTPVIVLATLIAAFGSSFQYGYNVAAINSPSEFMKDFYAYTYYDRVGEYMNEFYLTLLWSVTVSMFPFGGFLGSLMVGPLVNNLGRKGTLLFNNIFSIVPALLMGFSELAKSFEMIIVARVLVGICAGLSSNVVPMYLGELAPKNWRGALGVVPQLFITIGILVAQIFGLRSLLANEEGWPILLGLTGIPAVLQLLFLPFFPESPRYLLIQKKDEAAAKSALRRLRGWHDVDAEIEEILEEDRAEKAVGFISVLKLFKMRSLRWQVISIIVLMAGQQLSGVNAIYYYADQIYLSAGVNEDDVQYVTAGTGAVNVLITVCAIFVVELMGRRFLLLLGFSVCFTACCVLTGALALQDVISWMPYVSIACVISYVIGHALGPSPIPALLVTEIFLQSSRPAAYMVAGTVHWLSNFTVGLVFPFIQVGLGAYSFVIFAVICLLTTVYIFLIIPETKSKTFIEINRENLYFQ
Outline: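 Bovine construct (residues 1–473 of 501, N51A deglycosylation) was expressed in S. cerevisiae, solubilised in 1% DDM and bound to Ni-NTA. It was TEV-cleaved and run on SEC in 10 mM Tris-HCl pH 7.5, 150 mM NaCl, 0.09% UDMβ. D-fructose was added sequentially, with 2 min room-temperature incubation after each addition. Trp fluorescence: excitation 295 nm, emission 338 nm.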

[1] = target: T3, rGLUT5 (rat GLUT5 deglycosylation mutant N50Y, "WT") (Rattus norvegicus, UniProt P43427, A285T/N50Y/T452S); test: Tryptophan fluorescence quenching of purified rat GLUT5 WT
T3 sequence (P43427 with tags, fused parts or gaps N50Y/A285T/T452S): T1 sequence (P43427 with tags, fused parts or gaps N50Y/Q166E/A285T/T452S) with E166Q

[2] = target: T4, rGLUT5 with a single tryptophan residue (W419) (Rattus norvegicus, UniProt P43427, N50Y/W191F/W239F/W265F/W275F/W338F/W370F/W70F); test: Tryptophan fluorescence quenching of rat GLUT5 single tryptophan; conditions: 40 mM sugar
T4 sequence (P43427 with tags, fused parts or gaps N50Y/W70F/W191F/W239F/W265F/W275F/A285T/W338F/W370F/T452S): T1 sequence (P43427 with tags, fused parts or gaps N50Y/Q166E/A285T/T452S) with W70F, E166Q, W191F, W239F, W265F, W275F, W338F, W370F
Outline: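 Single-Trp rat protein (N50Y plus W70F, W191F, W239F, W265F, W275F, W338F, W370F) was used at 0.06 mg/ml in 20 mM Tris pH 7.5, 150 mM NaCl, 0.03% DDM, with or without 5 mM HgCl2. Sugars were each added at 40 mM final; D-fructose was also added sequentially up to 40 mM. After 2 min at room temperature: excitation 295 nm, emission 338 nm. Kd by non-linear regression; triplicate.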

sugar binding (in words) (rGLUT5 Q166E)	Kd (bovine GLUT5) [mM]	Kd ([1]; Kd, purified rGLUT5 WT (N50Y) in DDM, excitation 295 nm, emission 338 nm, n = 3) [mM]	quenching of tryptophan fluorescence (in words) ([1]; addition of sugar (40 mM) to rGLUT5)	tryptophan quenching (in words) [2]	Structure (SMILES)
clearly weakens	5.5 ± 0.6	6 to 9	strong quenching		O=C(CO)[C@@H](O)[C@H](O)[C@H](O)CO [D-fructose]
				No tryptophan quenching	O=C[C@H](O)[C@@H](O)[C@@H](O)[C@H](O)CO [D-galactose]
robust binding				No tryptophan quenching	OC[C@H]1OC(O)[C@H](O)[C@@H](O)[C@@H]1O (stereo partly drawn) [D-glucose]
				No tryptophan quenching	O=C(CO)[C@H](O)[C@@H](O)[C@@H](O)CO [L-fructose, reference compound]
